Data reported in ChEMBL document CHEMBL4229342, “Synthesis of novel proxyphylline derivatives with dual Anti-Candida albicans and anticancer activity” (Eur J Med Chem, 2018).

Key:
Type in all cases: functional
Candida albicans [1] = assay: Growth inhibition of Candida albicans ATCC 90028 at 0.125 ug/ml incubated for 18 hrs at 35 degC by broth microdilution method relative to control; settings: ATCC 90028, 18 h, read-out: GI
Candida albicans [2] = assay: Growth inhibition of Candida albicans ATCC 90028 at 8 ug/ml incubated for 4 hrs at 35 degC by broth microdilution method relative to control; settings: ATCC 90028, 4 h, read-out: GI
Candida albicans [3] = assay: Growth inhibition of Candida albicans ATCC 90028 at 16 ug/ml incubated for 48 hrs at 35 degC by broth microdilution method relative to control; settings: ATCC 90028, 48 h, read-out: GI
MCF7 [4] = assay: Antiproliferative activity against human MCF7 cells assessed as cell viability at 50 uM after 72 hrs by MTT assay; settings: MCF7, 72 h, read-out: Activity
How it was run: (§1)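 MTT viability assay in CCRF-CEM and MCF-7 cells after 72 h exposure at 25, 50, 100 and 200 µM. Results are relative to control cells without inhibitor in 0.5% DMSO. Done in triplicate; values are means ± SD of three independent experiments.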

CCRF-CEM [5] = assay: Antiproliferative activity against human CCRF-CEM cells assessed as cell viability at 25 uM after 72 hrs by MTT assay; settings: read-out: Activity; how it was run: as §1
Candida albicans [6] = assay: Growth inhibition of Candida albicans ATCC 90028 at 4 ug/ml incubated for 18 hrs at 35 degC by broth microdilution method relative to control; settings: ATCC 90028, 18 h, read-out: GI
Candida albicans [7] = assay: Growth inhibition of Candida albicans ATCC 90028 at 0.0313 ug/ml incubated for 18 hrs at 35 degC by broth microdilution method relative to control; settings: ATCC 90028, 18 h, read-out: GI
Candida albicans [8] = assay: Growth inhibition of Candida albicans ATCC 90028 at 0.0625 ug/ml incubated for 18 hrs at 35 degC by broth microdilution method relative to control; settings: ATCC 90028, 18 h, read-out: GI
Candida albicans [9] = assay: Growth inhibition of Candida albicans ATCC 90028 at 1 ug/ml incubated for 18 hrs at 35 degC by broth microdilution method relative to control; settings: ATCC 90028, 18 h, read-out: GI
Candida albicans [10] = assay: Growth inhibition of Candida albicans ATCC 90028 at 16 ug/ml incubated for 18 hrs at 35 degC by broth microdilution method relative to control; settings: ATCC 90028, 18 h, read-out: GI
CCRF-CEM [11] = assay: Antiproliferative activity against human CCRF-CEM cells assessed as cell viability at 50 uM after 72 hrs by MTT assay; settings: read-out: Activity; how it was run: as §1
Candida albicans [12] = assay: Growth inhibition of Candida albicans ATCC 90028 at 0.125 ug/ml incubated for 4 hrs at 35 degC by broth microdilution method relative to control; settings: ATCC 90028, 4 h, read-out: GI
Candida albicans [13] = assay: Growth inhibition of Candida albicans ATCC 90028 at 0.5 ug/ml incubated for 18 hrs at 35 degC by broth microdilution method relative to control; settings: ATCC 90028, 18 h, read-out: GI
Candida albicans [14] = assay: Growth inhibition of Candida albicans ATCC 90028 at 2 ug/ml incubated for 4 hrs at 35 degC by broth microdilution method relative to control; settings: ATCC 90028, 4 h, read-out: GI
Candida albicans [15] = assay: Growth inhibition of Candida albicans ATCC 90028 at 0.0625 ug/ml incubated for 4 hrs at 35 degC by broth microdilution method relative to control; settings: ATCC 90028, 4 h, read-out: GI
CCRF-CEM [16] = assay: Antiproliferative activity against human CCRF-CEM cells assessed as cell viability at 200 uM after 72 hrs by MTT assay; settings: read-out: Activity; how it was run: as §1
MCF7 [17] = assay: Antiproliferative activity against human MCF7 cells assessed as cell viability at 100 uM after 72 hrs by MTT assay; settings: MCF7, 72 h, read-out: Activity; how it was run: as §1
Candida albicans [18] = assay: Growth inhibition of Candida albicans ATCC 90028 at 1 ug/ml incubated for 4 hrs at 35 degC by broth microdilution method relative to control; settings: ATCC 90028, 4 h, read-out: GI
Candida albicans [19] = assay: Growth inhibition of Candida albicans ATCC 90028 at 0.25 ug/ml incubated for 18 hrs at 35 degC by broth microdilution method relative to control; settings: ATCC 90028, 18 h, read-out: GI
MCF7 [20] = assay: Antiproliferative activity against human MCF7 cells assessed as cell viability at 200 uM after 72 hrs by MTT assay; settings: MCF7, 72 h, read-out: Activity; how it was run: as §1
Candida albicans [21] = assay: Growth inhibition of Candida albicans ATCC 90028 at 0.0313 ug/ml incubated for 4 hrs at 35 degC by broth microdilution method relative to control; settings: ATCC 90028, 4 h, read-out: GI
MCF7 [22] = assay: Antiproliferative activity against human MCF7 cells assessed as cell viability at 25 uM after 72 hrs by MTT assay; settings: MCF7, 72 h, read-out: Activity; how it was run: as §1
CCRF-CEM [23] = assay: Antiproliferative activity against human CCRF-CEM cells assessed as cell viability at 100 uM after 72 hrs by MTT assay; settings: read-out: Activity; how it was run: as §1
Candida albicans [24] = assay: Growth inhibition of Candida albicans ATCC 90028 at 0.25 ug/ml incubated for 4 hrs at 35 degC by broth microdilution method relative to control; settings: ATCC 90028, 4 h, read-out: GI
Candida albicans [25] = assay: Growth inhibition of Candida albicans ATCC 90028 at 8 ug/ml incubated for 18 hrs at 35 degC by broth microdilution method relative to control; settings: ATCC 90028, 18 h, read-out: GI
Candida albicans [26] = assay: Growth inhibition of Candida albicans ATCC 90028 at 2 ug/ml incubated for 18 hrs at 35 degC by broth microdilution method relative to control; settings: ATCC 90028, 18 h, read-out: GI
Candida albicans [27] = assay: Growth inhibition of Candida albicans ATCC 90028 at 0.5 ug/ml incubated for 4 hrs at 35 degC by broth microdilution method relative to control; settings: ATCC 90028, 4 h, read-out: GI
Candida albicans [28] = assay: Fungicidal activity against Candida albicans ATCC 90028 assessed as log reduction in cell viability at 16 ug/ml after 48 hrs at 35 degC
How it was run: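 MFC assay on C. albicans ATCC 90028 following M27-A3, at the molar equivalent of 16 µg/mL. CFU of treated cells were compared with CFU of the untreated inoculum. Activity is given as lg R = lg CFU/mL control − lg CFU/mL treated, and lg R ≥3 was defined as fungicidal. Values are means of two independent experiments.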

Candida albicans [29] = assay: Growth inhibition of Candida albicans ATCC 90028 at 8 ug/ml incubated for 48 hrs at 35 degC by broth microdilution method relative to control; settings: ATCC 90028, 48 h, read-out: GI

## COC(C(=O)OC(C)Cn1cnc2c1c(=O)n(C)c(=O)n2C)c1ccc(C(C)(C)C)cc1 (stereo not drawn)
Candida albicans [1]
  inhibition of growth at 0.125 µg/mL: 100%
Candida albicans [2]
  inhibition of growth at 8 µg/mL: 99.5%
Candida albicans [3]
  inhibition of growth at 16 µg/mL: 99.2%
MCF7 [4]
  viability at 50 µM: 79.5%
CCRF-CEM [5]
  viability at 25 µM: 75.8%
Candida albicans [6]
  inhibition of growth at 4 µg/mL: 99.9%
Candida albicans [7]
  inhibition of growth at 0.0313 µg/mL: 99.8%
Candida albicans [8]
  inhibition of growth at 0.0625 µg/mL: 99.9%
Candida albicans [9]
  inhibition of growth at 1 µg/mL: 99.8%
Candida albicans [10]
  inhibition of growth at 16 µg/mL: 99.8%
CCRF-CEM [11]
  viability at 50 µM: 55.3%
Candida albicans [12]
  inhibition of growth at 0.125 µg/mL: 99.2%
Candida albicans [13]
  inhibition of growth at 0.5 µg/mL: 99.7%
Candida albicans [14]
  inhibition of growth at 2 µg/mL: 99.2%
Candida albicans [15]
  inhibition of growth at 0.0625 µg/mL: 99%
CCRF-CEM [16]
  viability at 200 µM: 0%
MCF7 [17]
  viability at 100 µM: 63.5%
Candida albicans [18]
  inhibition of growth at 1 µg/mL: 99.4%
Candida albicans [19]
  inhibition of growth at 0.25 µg/mL: 100%
MCF7 [20]
  viability at 200 µM: 35%
Candida albicans [21]
  inhibition of growth at 0.0313 µg/mL: 99.4%
MCF7 [22]
  viability at 25 µM: 82.2%
CCRF-CEM [23]
  viability at 100 µM: 28.6%
Candida albicans [24]
  inhibition of growth at 0.25 µg/mL: 99.3%
Candida albicans [25]
  inhibition of growth at 8 µg/mL: 100%
Candida albicans [26]
  inhibition of growth at 2 µg/mL: 99.9%
Candida albicans [27]
  inhibition of growth at 0.5 µg/mL: 98.9%
Candida albicans [28]
  log(activity): 0.2
Candida albicans [29]
  inhibition of growth at 8 µg/mL: 99.7%

## Brc1c(Br)c(Br)c2[nH]cnc2c1Br
MCF7 [4]
  viability at 50 µM: 24.6%
CCRF-CEM [5]
  viability at 25 µM: 6.3%
CCRF-CEM [11]
  viability at 50 µM: 0%
CCRF-CEM [16]
  viability at 200 µM: 0%
MCF7 [17]
  viability at 100 µM: 9%
MCF7 [20]
  viability at 200 µM: 1.7%
MCF7 [22]
  viability at 25 µM: 19.6%
CCRF-CEM [23]
  viability at 100 µM: 0%

## CC(Cn1cnc2c1c(=O)n(C)c(=O)n2C)OC(=O)CC(=O)c1ccccc1 (stereo not drawn)
Candida albicans [1]
  inhibition of growth at 0.125 µg/mL: 99.2%
Candida albicans [2]
  inhibition of growth at 8 µg/mL: 99.1%
Candida albicans [3]
  inhibition of growth at 16 µg/mL: 99%
MCF7 [4]
  viability at 50 µM: 79.8%
CCRF-CEM [5]
  viability at 25 µM: 85.1%
Candida albicans [6]
  inhibition of growth at 4 µg/mL: 99.2%
Candida albicans [7]
  inhibition of growth at 0.0313 µg/mL: 99.2%
Candida albicans [8]
  inhibition of growth at 0.0625 µg/mL: 99.2%
Candida albicans [9]
  inhibition of growth at 1 µg/mL: 99.3%
Candida albicans [10]
  inhibition of growth at 16 µg/mL: 99.7%
CCRF-CEM [11]
  viability at 50 µM: 88.1%
Candida albicans [12]
  inhibition of growth at 0.125 µg/mL: 99%
Candida albicans [13]
  inhibition of growth at 0.5 µg/mL: 99.1%
Candida albicans [14]
  inhibition of growth at 2 µg/mL: 99.1%
Candida albicans [15]
  inhibition of growth at 0.0625 µg/mL: 99.1%
CCRF-CEM [16]
  viability at 200 µM: 38.5%
MCF7 [17]
  viability at 100 µM: 79.3%
Candida albicans [18]
  inhibition of growth at 1 µg/mL: 99.1%
Candida albicans [19]
  inhibition of growth at 0.25 µg/mL: 99.1%
MCF7 [20]
  viability at 200 µM: 81.8%
Candida albicans [21]
  inhibition of growth at 0.0313 µg/mL: 99.1%
MCF7 [22]
  viability at 25 µM: 91.3%
CCRF-CEM [23]
  viability at 100 µM: 65.6%
Candida albicans [24]
  inhibition of growth at 0.25 µg/mL: 99%
Candida albicans [25]
  inhibition of growth at 8 µg/mL: 99.8%
Candida albicans [26]
  inhibition of growth at 2 µg/mL: 99.3%
Candida albicans [27]
  inhibition of growth at 0.5 µg/mL: 99%
Candida albicans [28]
  log(activity): 0.7
Candida albicans [29]
  inhibition of growth at 8 µg/mL: 99%

## Cc1ccc(C(=O)CC(=O)OC(C)Cn2cnc3c2c(=O)n(C)c(=O)n3C)cc1 (stereo not drawn)
Candida albicans [1]
  inhibition of growth at 0.125 µg/mL: 100%
Candida albicans [3]
  inhibition of growth at 16 µg/mL: 99.1%
MCF7 [4]
  viability at 50 µM: 82.2%
CCRF-CEM [5]
  viability at 25 µM: 89.5%
Candida albicans [6]
  inhibition of growth at 4 µg/mL: 100%
Candida albicans [7]
  inhibition of growth at 0.0313 µg/mL: 100%
Candida albicans [8]
  inhibition of growth at 0.0625 µg/mL: 99.8%
Candida albicans [9]
  inhibition of growth at 1 µg/mL: 100%
Candida albicans [10]
  inhibition of growth at 16 µg/mL: 100%
CCRF-CEM [11]
  viability at 50 µM: 74.2%
Candida albicans [13]
  inhibition of growth at 0.5 µg/mL: 99.8%
Candida albicans [14]
  inhibition of growth at 2 µg/mL: 99.2%
Candida albicans [15]
  inhibition of growth at 0.0625 µg/mL: 99.3%
CCRF-CEM [16]
  viability at 200 µM: 31.6%
MCF7 [17]
  viability at 100 µM: 86.6%
Candida albicans [18]
  inhibition of growth at 1 µg/mL: 99.2%
Candida albicans [19]
  inhibition of growth at 0.25 µg/mL: 100%
MCF7 [20]
  viability at 200 µM: 82.7%
Candida albicans [21]
  inhibition of growth at 0.0313 µg/mL: 99.8%
MCF7 [22]
  viability at 25 µM: 89%
CCRF-CEM [23]
  viability at 100 µM: 67.3%
Candida albicans [24]
  inhibition of growth at 0.25 µg/mL: 99.2%
Candida albicans [25]
  inhibition of growth at 8 µg/mL: 100%
Candida albicans [26]
  inhibition of growth at 2 µg/mL: 100%
Candida albicans [27]
  inhibition of growth at 0.5 µg/mL: 99.2%
Candida albicans [28]
  log(activity): 0.5
Candida albicans [29]
  inhibition of growth at 8 µg/mL: 99.3%
